# ChEMBL document CHEMBL4138271, “Crystal Structures and Human Leukemia Cell Apoptosis Inducible Activities of Parthenolide Analogues Isolated from Piptocoma rufescens” (J Nat Prod, 2018)
# The source made the active and inactive calls. The rule behind the calls is not given here.
# How the values were obtained:
# [1] = test system: MOLM-13; experiment: Induction of apoptosis in human MOLM13 cells assessed as necrotic cells at 0.26 uM after 24 hrs by Annexin-V FITC/7-AAD staining based flow cytometric method (reference value: 0%); format: functional
# [2] = test system: MOLM-13; experiment: Induction of apoptosis in human MOLM13 cells assessed as live cells at 1.8 uM after 24 hrs by Annexin-V FITC/7-AAD staining based flow cytometric method (reference value: 86.8%); format: functional
# [3] = test system: MOLM-13; experiment: Cytotoxicity against human MOLM13 cells after 72 hrs by MTS assay; format: functional, cell-based; conditions: MOLM-13, 72 h
# [4] = test system: EOL1; experiment: Induction of apoptosis in human EOL-1 cells assessed as late apoptotic cells at 0.59 uM after 24 hrs by Annexin-V FITC/7-AAD staining based flow cytometric method (reference value: 0.535%); format: functional
# [5] = test system: MOLM-13; experiment: Induction of apoptosis in human MOLM13 cells assessed as live cells at 0.26 uM after 24 hrs by Annexin-V FITC/7-AAD staining based flow cytometric method (reference value: 86.8%); format: functional
# [6] = test system: EOL1; experiment: Induction of apoptosis in human EOL-1 cells assessed as necrotic cells at 1.8 uM after 24 hrs by Annexin-V FITC/7-AAD staining based flow cytometric method (reference value: 0.032%); format: functional
# [7] = test system: MOLM-13; experiment: Induction of apoptosis in human MOLM13 cells assessed as early apoptotic cells at 0.59 uM after 24 hrs by Annexin-V FITC/7-AAD staining based flow cytometric method (reference value: 11.8%); format: functional
# [8] = test system: MOLM-13; experiment: Induction of apoptosis in human MOLM13 cells assessed as caspase-3 activation at 10 uM after 72 hrs by immunoblotting analysis; format: functional, cell-based
# Method in brief: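 MOLM-13 cells treated 72 h with test compounds at 10 μM or PKC412 at 10 nM. Cells washed in ice-cold PBS, lysed at 10^8 cells/mL in NP-40 hypertonic buffer (pH 7.5) with protease/phosphatase inhibitors, then run on SDS-PAGE and PVDF. Blots probed 12 h with rabbit monoclonal cleaved caspase-3 (Asp175), β-actin as loading control. Representative of three independent experiments.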
# [9] = test system: MOLM-13; experiment: Synergistic antileukemic activity against human MOLM13 cells assessed as concentration required for <= 75% cell survival after 72 hrs in presence of midostaurin by CellTiter 96 AQueous One solution cell proliferation assay; format: functional
# [10] = test system: EOL1; experiment: Induction of apoptosis in human EOL-1 cells assessed as caspase-3 activation at 10 uM after 72 hrs by immunoblotting analysis; format: functional, cell-based
# Method in brief: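 EOL-1 cells (RPMI 1640, 10% FBS, 37 °C, 5% CO2) exposed 72 h; compounds at 10 μM, PKC412 at 10 nM. Harvested, PBS-washed, lysed in hypertonic NP-40 buffer with protease/phosphatase inhibitors; SDS-PAGE, PVDF transfer, rabbit monoclonal cleaved caspase-3 (Asp175) antibody 12 h, secondary 1 h, chemiluminescent detection; β-actin loading control. Representative blots of three independent experiments.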
# [11] = test system: MOLM-13; experiment: Induction of apoptosis in human MOLM13 cells assessed as necrotic cells at 1.8 uM after 24 hrs by Annexin-V FITC/7-AAD staining based flow cytometric method (reference value: 0%); format: functional
# [12] = molecular target: Transcription factor p65 (Homo sapiens) (UniProt Q04206); experiment: Inhibition of NFkappaB p65 in human MOLM13 cells at 10 uM after 72 hrs by immunoblotting method; format: cell-based
# Method in brief: (§1)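 MOLM-13 or EOL-1 cells treated 72 h at 10 μM. Cells washed in ice-cold PBS and lysed in hypertonic NP-40 buffer (10 mM HEPES pH 7.5, 0.5 M NaCl) with protease/phosphatase inhibitors. Protein measured by BCA; SDS-PAGE onto PVDF. Probed 12 h with rabbit monoclonal NF-κB-p65 antibody, goat β-actin as loading control, then chemiluminescence. Blots representative of three independent experiments.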
# [13] = test system: EOL1; experiment: Synergistic antileukemic activity against human EOL-1 cells assessed as concentration required for <= 75% cell survival after 72 hrs in presence of midostaurin by CellTiter 96 AQueous One solution cell proliferation assay; format: functional
# [14] = test system: MOLM-13; experiment: Induction of apoptosis in human MOLM13 cells assessed as early apoptotic cells at 0.26 uM after 24 hrs by Annexin-V FITC/7-AAD staining based flow cytometric method (reference value: 11.8%); format: functional
# [15] = test system: MOLM-13; experiment: Induction of apoptosis in human MOLM13 cells assessed as necrotic cells at 0.59 uM after 24 hrs by Annexin-V FITC/7-AAD staining based flow cytometric method (reference value: 0%); format: functional
# [16] = test system: EOL1; experiment: Induction of apoptosis in human EOL-1 cells assessed as necrotic cells at 0.26 uM after 24 hrs by Annexin-V FITC/7-AAD staining based flow cytometric method (reference value: 0.032%); format: functional
# [17] = test system: EOL1; experiment: Induction of apoptosis in human EOL-1 cells assessed as early apoptotic cells at 0.59 uM after 24 hrs by Annexin-V FITC/7-AAD staining based flow cytometric method (reference value: 1.94%); format: functional
# [18] = test system: MOLM-13; experiment: Induction of apoptosis in human MOLM13 cells assessed as early apoptotic cells at 1.8 uM after 24 hrs by Annexin-V FITC/7-AAD staining based flow cytometric method (reference value: 11.8%); format: functional
# [19] = test system: EOL1; experiment: Induction of apoptosis in human EOL-1 cells assessed as live cells at 0.59 uM after 24 hrs by Annexin-V FITC/7-AAD staining based flow cytometric method (reference value: 97.5%); format: functional
# [20] = test system: MOLM-13; experiment: Induction of apoptosis in human MOLM13 cells assessed as late apoptotic cells at 1.8 uM after 24 hrs by Annexin-V FITC/7-AAD staining based flow cytometric method (reference value: 1.43%); format: functional
# [21] = test system: MOLM-13; experiment: Induction of apoptosis in human MOLM13 cells assessed as live cells at 0.59 uM after 24 hrs by Annexin-V FITC/7-AAD staining based flow cytometric method (reference value: 86.8%); format: functional
# [22] = test system: EOL1; experiment: Cytotoxicity against human EOL-1 cells after 72 hrs by MTS assay; format: functional, cell-based; conditions: EOL1, 72 h
# [23] = test system: EOL1; experiment: Induction of apoptosis in human EOL-1 cells assessed as early apoptotic cells at 0.26 uM after 24 hrs by Annexin-V FITC/7-AAD staining based flow cytometric method (reference value: 1.94%); format: functional
# [24] = test system: EOL1; experiment: Induction of apoptosis in human EOL-1 cells assessed as early apoptotic cells at 1.8 uM after 24 hrs by Annexin-V FITC/7-AAD staining based flow cytometric method (reference value: 1.94%); format: functional
# [25] = test system: EOL1; experiment: Induction of apoptosis in human EOL-1 cells assessed as late apoptotic cells at 0.26 uM after 24 hrs by Annexin-V FITC/7-AAD staining based flow cytometric method (reference value: 0.535%); format: functional
# [26] = test system: EOL1; experiment: Induction of apoptosis in human EOL-1 cells assessed as live cells at 1.8 uM after 24 hrs by Annexin-V FITC/7-AAD staining based flow cytometric method (reference value: 97.5%); format: functional
# [27] = test system: MOLM-13; experiment: Induction of apoptosis in human MOLM13 cells assessed as late apoptotic cells at 0.26 uM after 24 hrs by Annexin-V FITC/7-AAD staining based flow cytometric method (reference value: 1.43%); format: functional
# [28] = test system: MOLM-13; experiment: Induction of apoptosis in human MOLM13 cells assessed as late apoptotic cells at 0.59 uM after 24 hrs by Annexin-V FITC/7-AAD staining based flow cytometric method (reference value: 1.43%); format: functional
# [29] = test system: EOL1; experiment: Induction of apoptosis in human EOL-1 cells assessed as necrotic cells at 0.59 uM after 24 hrs by Annexin-V FITC/7-AAD staining based flow cytometric method (reference value: 0.032%); format: functional
# [30] = molecular target: Transcription factor p65 (Homo sapiens) (UniProt Q04206); experiment: Inhibition of NFkappaB p65 in human EOL-1 cells at 10 uM after 72 hrs by immunoblotting method; format: cell-based; method in brief: as §1
# [31] = test system: EOL1; experiment: Induction of apoptosis in human EOL-1 cells assessed as late apoptotic cells at 1.8 uM after 24 hrs by Annexin-V FITC/7-AAD staining based flow cytometric method (reference value: 0.535%); format: functional
# [32] = test system: HT-29; experiment: Cytotoxicity against human HT-29 cells after 72 hrs by MTS assay; format: functional, cell-based; conditions: HT-29, 72 h
# [33] = test system: EOL1; experiment: Induction of apoptosis in human EOL-1 cells assessed as live cells at 0.26 uM after 24 hrs by Annexin-V FITC/7-AAD staining based flow cytometric method (reference value: 97.5%); format: functional
# Chain of Transcription factor p65 (Homo sapiens) (Q04206 whole entry): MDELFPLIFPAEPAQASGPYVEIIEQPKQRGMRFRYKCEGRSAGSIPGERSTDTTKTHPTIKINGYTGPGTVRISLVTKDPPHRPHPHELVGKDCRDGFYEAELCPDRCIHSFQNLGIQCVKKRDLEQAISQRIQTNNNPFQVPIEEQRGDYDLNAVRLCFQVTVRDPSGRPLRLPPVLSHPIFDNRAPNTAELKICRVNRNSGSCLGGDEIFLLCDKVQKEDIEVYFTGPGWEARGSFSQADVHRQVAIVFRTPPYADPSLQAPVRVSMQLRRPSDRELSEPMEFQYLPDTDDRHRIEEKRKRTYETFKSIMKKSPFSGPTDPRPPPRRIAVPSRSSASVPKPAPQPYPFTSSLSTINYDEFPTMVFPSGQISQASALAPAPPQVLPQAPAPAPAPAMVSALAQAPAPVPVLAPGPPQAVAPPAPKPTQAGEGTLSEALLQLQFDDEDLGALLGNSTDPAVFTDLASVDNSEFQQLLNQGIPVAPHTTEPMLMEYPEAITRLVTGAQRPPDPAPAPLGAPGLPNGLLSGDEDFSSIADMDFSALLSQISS
smiles,measurement,setting,value
C=C(C)C(=O)O[C@H]1C[C@@]2(C)OC(=CC2=O)/C(C)=C\[C@H]2OC(=O)C(=C)[C@H]12,Activity,[1],0.08%
same,Activity,[2],1.66%
same,IC50,[3],1100 nM
same,Activity,[4],4.42%
same,Activity,[5],92.3%
same,Activity,[6],4.7%
same,Activity,[7],10.9%
same,Activity,[8],Active
same,Activity,[9],0.44 µM
same,Activity,[10],Active
same,Activity,[11],9.96%
same,inhibition,[12],Active
same,Activity,[13],0.59 µM
same,Activity,[14],6.62%
same,Activity,[15],0.214%
same,Activity,[16],0.032%
same,Activity,[17],2.66%
same,Activity,[18],1.25%
same,Activity,[19],92.6%
same,Activity,[20],87.1%
same,Activity,[21],86.5%
same,IC50,[22],1000 nM
same,Activity,[23],1.9%
same,Activity,[24],0.24%
same,Activity,[25],0.568%
same,Activity,[26],25.9%
same,Activity,[27],0.097%
same,Activity,[28],2.42%
same,Activity,[29],0.301%
same,inhibition,[30],Active
same,Activity,[31],69.1%
same,IC50,[32],260 nM
same,Activity,[33],97.5%
